Active and inactive are the calls of the source. The calls are words filed in the database; no cut-off is given here.

The subject of assay [1] is Aspergillus pseudoglaucus. As to the kind of experiment: Antifungal activity against Eurotium repens at 50 ug/disk. It counts as functional. To be noted: for zone of inhibition at 50 µg/disc: read-out: IZ. In outline:
(§1)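 Agar diffusion assay: 50 µg of compound applied per filter disk on seeded agar. The read-out is the inhibition zone, measured in mm from the edge of the filter disk.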

Assay [2] relates to Fusarium oxysporum. The assay can be described thus: Antifungal activity against Fusarium oxysporum at 50 ug/disk. The class given is functional. In outline:
as §1

In assay [3] the test system is Microbotryum violaceum. As to the kind of experiment: Antifungal activity against Ustilago violacea at 50 ug/disk. The class given is functional. In outline: as §1
In assay [4] the test system is Mycotypha microspora. The assay can be described thus: Antifungal activity against Mycotypha microspora at 50 ug/disk. The class given is functional. In outline: as §1
Assay [5] concerns [Chlorella] fusca. The assay can be described thus: Antialgal activity against Chlorella fusca at 50 ug/disk. To be noted: Scenedesmus fuscus; for zone of inhibition at 50 µg/disc: read-out: IZ. It counts as functional. In a few lines:
as §1

Assay [6] addresses Tyrosine-protein kinase Lck (Homo sapiens, UniProt P06239). As to the kind of experiment: Inhibition of tyrosine kinase p56-lck.
Assay [7] concerns Priestia megaterium. The assay can be described thus: Antibacterial activity against Bacillus megaterium at 50 ug/disk. The class given is functional. The following applies: for zone of inhibition at 50 µg/disc: read-out: IZ. In a few lines:
as §1

Assay [8] concerns Escherichia coli. As to the kind of experiment: Antibacterial activity against Escherichia coli at 50 ug/disk. To be noted: for zone of inhibition at 50 µg/disc: read-out: IZ. It counts as functional. In a few lines: as §1
The target of assay [9] is Human immunodeficiency virus type 1 reverse transcriptase (Human immunodeficiency virus 1) (UniProt Q72547). The assay can be described thus: Inhibition of HIV1 RT.

With `Clc1ccc(COC(Cn2ccnc2)c2ccc(Cl)cc2Cl)c(Cl)c1` (stereo unspecified) [MICONAZOLE], the zone of inhibition at 50 µg/disc in assay [1] is 20 mm; in [2] (read-out: IZ), 3 mm; in assay [3] (read-out: IZ) it was 32 mm; in assay [4] (read-out: IZ) it was 5 mm; in assay [5], 4 mm.

By IC50 is commonly meant the point on the concentration scale where inhibition reaches its midpoint. A lower IC50 goes with greater potency in that assay. For `COc1cc(C)c(O)c(C[C@]2(C)[C@H]3CCC(=C(C)C)[C@@H](CCC(=O)O)[C@]3(C)CC[C@H]2C)c1` [ATOMARIC ACID], the midpoint of inhibition in assay [6], the IC50, lay at 208 µM. The zone of inhibition at 50 µg/disc in assay [7] came out at 1 mm; in assay [8], 1 mm; in assay [5] it was 5 mm. In addition, the outcome in assay [1], in [2], in [3], in [4] and in [9] was inactive.

With `CC1=CC(=O)C=C(C[C@]2(C)[C@H]3CCC(=C(C)C)[C@@H](CCC(=O)O)[C@]3(C)CC[C@H]2C)C1=O` [STYPOQUINONIC ACID], the midpoint of inhibition in assay [6], the IC50, lay at 187 µM. Further, the zone of inhibition at 50 µg/disc in assay [7] and in [8] was 1 mm each time. The result in assay [1], in assay [2], in assay [3], in assay [4], in assay [5] and in assay [9] was inactive.

Turning to `Cc1cc(O)cc2c1O[C@@]1(C)CC[C@@H]3[C@@]4(C)CC[C@H](O)C(C)(C)[C@@H]4CC[C@@]3(C)[C@@H]1C2` [TAONDIOL], the result in assay [6], in [7], in [8], in [5] and in assay [9] was inactive. In addition, in [1], the zone of inhibition at 50 µg/disc came out at 2 mm.

Consider `CCOC(=O)c1ccccc1C(=O)OCC` [DIETHYL PHTHALATE], for which the results for the zone of inhibition at 50 µg/disc in assay [7] and in [5] were 10 mm and 13 mm, respectively.
